zfTRPN1 agonist: activates the zebrafish TRPN1 channel; actives 0.18% (n = 220,000); HEK293 zebrafish TRPN1-YFP, Fluo-8 calcium fluorescence; 100% = response to 87 µM carbachol; activation, % at 3 µM;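 active means activation above its plate's cutoff, the mean activation of test wells on that plate plus 3 SD, cut at about 19% in these data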;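 further: 0% = DMSO alone and 100% = 87 µM carbachol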
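Assay system: Zebrafish TRPN1-YFP in HEK293 cells | Incubation: Dye loading 1 h at 37 °C, then 30 min room temperature | Measured by: Kinetic Fluo-8 fluorescence, ex 470-495, em 515-575 nm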
TRPML3 ag: human mucolipin-3 channel agonism; HEK293 TRPML3-YFP, Fluo-8 calcium fluorescence; 100% = the carbachol control signal; actives 0.29% (n = 220,000); Q8TDD5; activation, % at 3 µM;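 active means activation above its plate's cutoff, the mean activation of the plate's test wells plus 3 SD, cut at about 12% in these data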;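 further: 0% = DMSO only wells and 100% = carbachol wells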
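Material: TRPML3-YFP stable HEK293 cells | Dosing: One concentration, 3 µM nominal, 0.3% DMSO | Timing: 125 s total fluorescence read per well | Technique: Fluo-8 calcium dye fluorescence, ex 470-495, em 515-575 nm | Measure: Percent activation from peak-to-basal fluorescence ratio, scaled between DMSO and carbachol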
CHO parental Ca: counter-screen: ATP calcium response change in parental CHO cells; AID 463079; actives 0.63% (n = 330,000); parental CHO-K1, ATP-induced calcium, Fluo-8 fluorescence; inhibition, % at 5.6 µM;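 active means inhibition above that plate's mean sample inhibition plus 3 SD, cut at about 26% in these data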;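 further: 0% = ATP-challenged DMSO wells and 100% = DMSO wells without ATP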
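Test system: untransfected parental CHO cell line. Compound: one dose, 5.6 µM nominal. Detection: intracellular calcium via Fluo-8 no-wash fluorescent dye. Measure: % inhibition. Benchmarks: ATP-challenged DMSO wells low, unchallenged DMSO wells high.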
OX1R antag-1: blocks the human orexin 1 receptor; OX1R-expressing cells, FRET antagonist read-out; inhibition, % at 6.6 µM; actives 1.8% (n = 330,000); in the data active means inhibition mostly above about 38%, no sharp cut-off; inactive means mostly below about 40%;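 further: 0% = agonist challenge alone and 100% = reference antagonist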
Target sequence (O43613 whole entry, looked up): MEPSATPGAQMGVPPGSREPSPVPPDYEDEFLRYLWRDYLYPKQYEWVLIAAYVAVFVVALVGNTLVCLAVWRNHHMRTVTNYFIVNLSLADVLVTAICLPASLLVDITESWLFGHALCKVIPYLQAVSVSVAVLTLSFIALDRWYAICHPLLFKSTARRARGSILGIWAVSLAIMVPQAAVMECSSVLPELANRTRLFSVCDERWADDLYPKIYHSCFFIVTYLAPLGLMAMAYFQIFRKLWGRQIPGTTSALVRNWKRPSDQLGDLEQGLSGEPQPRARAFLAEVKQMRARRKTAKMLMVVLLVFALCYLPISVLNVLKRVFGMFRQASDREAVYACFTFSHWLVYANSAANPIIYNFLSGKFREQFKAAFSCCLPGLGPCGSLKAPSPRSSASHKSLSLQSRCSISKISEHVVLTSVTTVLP
OX1R antag-2: antagonists of human orexin 1 receptor | O43613 | CHO/OX1R cells, Fluo-8 calcium fluorescence, orexin A | inhibition, % at 5 µM | actives 0.43% (n = 330,000) | AID 434989;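 active means inhibition above its plate's threshold, mean inhibition of all tested compounds on the plate plus 3 SD, cut at about 37% in these data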;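 further: 0% = orexin A challenge wells and 100% = SB-334867-A antagonist wells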
Active calls of the source: *; . = no result given. Shown are actives, neighbours in structure and some others; about 2.5% of the full set was active somewhere.

SMILES	zfTRPN1 agonist	TRPML3 ag	CHO parental Ca	OX1R antag-1	OX1R antag-2
C/C(N)=C(/C#N)C(=O)COC(=O)CNC(=O)c1ccc(Cl)cc1Cl	1	1	-17	7	-24
COc1cccc(NC(=O)c2cc3ccccc3o/c2=N\O)c1	.	.	-11	24	-24
CCOC(=O)c1cccc(NC(=O)c2ccc(NC(=O)C3CCCO3)cc2)c1 (stereo not given)	.	.	5	10	-23
CCOc1ncccc1C(=O)Nc1ccc2c(c1)OCO2	-1	0	-20	12	-15
COc1ccc(/C(=C/Nc2cccc(Br)c2)C(C)=O)cc1OC	-2	0	-1	19	-16
Cn1cc(S(=O)(=O)N2CCc3ccccc32)cc1C(=O)NC(C)(C)C	.	.	33*	7	-10
O=C(Nc1cccc2ccccc12)c1ccccc1	0	0	-14	4	-5
COc1cc(/C=N/NS(=O)(=O)c2ccc(C)c([N+](=O)[O-])c2)cc([N+](=O)[O-])c1O	.	.	-8	9	2
O=C(Nc1ccc(Cl)c(Cl)c1)Nc1ccc(Br)cc1F	1	1	36*	50	32
CC(=O)N1c2ccc(S(=O)(=O)N3CCC(C(=O)Nc4cccc(F)c4)CC3)cc2CC1C (stereo not given)	.	.	5	19	-25
CC(C)(C)c1ccc(OCc2ccc(C(=O)Nc3cccnc3)o2)cc1	.	.	29*	8	35
Cc1n[nH]c(C)c1CCCCOc1ccccc1[N+](=O)[O-]	.	.	48*	59*	-11
C/C(=N\N1C(=O)CSC1=S)c1ccc(Br)cc1	1	1	5	-5	3
O=C(NCc1cccc(CNC(=O)c2ccco2)c1)c1ccco1	1	1	-21	7	-16
O=C1C(=O)c2ccccc2C(O)=C1c1cccc([N+](=O)[O-])c1	-2	0	-16	52*	1
CCOc1ccc(N(C)S(=O)(=O)c2cc(-c3cc(C)no3)ccc2C)cc1	.	.	10	20	12
O=C(Cc1ccc(Cl)c(Cl)c1)N1CCOCC1	.	.	-12	-16	8
CCC(=O)N1CCc2cc(Br)cc(S(=O)(=O)N(C)c3ccc(OC)cc3)c21	.	.	6	14	3
COc1ccc(Cl)cc1N(CC(=O)NC1CC1)S(=O)(=O)c1ccc(C)c([N+](=O)[O-])c1	1	0	8	17	-25
O=[N+]([O-])c1ccccc1N/N=C/c1c[nH]c2ccccc12	-4	-1	-7	50	3
CCOc1ncccc1C(=O)Nc1cccc(-c2nc3cccnc3s2)c1	3	1	-18	68*	8
COc1cc(/C=C(/C#N)C(=O)Nc2ccccc2)c(Br)cc1OCc1ccc(C(=O)O)cc1	0	1	59*	23	65*
CCOc1ccccc1NC(=O)C1CCCN(S(=O)(=O)c2cccc3nsnc23)C1 (stereo not given)	-2	0	-21	55	-7
Cc1cccc(NS(=O)(=O)c2nnc(NC(=O)c3ccc(Cl)cc3)s2)c1	.	.	-8	59*	11
COC(=O)c1ccc(CSc2nc3c(cnn3-c3ccc(F)cc3)c(=O)[nH]2)o1	0	1	-16	14	-23
SMILES	zfTRPN1 agonist	TRPML3 ag	CHO parental Ca	OX1R antag-1	OX1R antag-2
O=C(O)c1cccc(Cn2c(Cl)c(/C=N/NC(=O)c3ccco3)sc2=O)c1	.	.	-16	23	-17
O=C1c2ccccc2C(=O)c2c1cccc2N(CCO)CCO	.	.	-10	59*	-18
Cc1cccc(N(C)S(=O)(=O)c2c(C)noc2C)c1	.	.	-10	16	-21
CCN(CC)c1ccc(/C=N/NC(=O)c2cccc(S(=O)(=O)Nc3ccccc3OC)c2)c(O)c1	0	0	-10	79*	25
O=C(NCc1cccc(F)c1)c1cccc2c1C(=O)c1ccc(N3CCC(Cc4ccccc4)CC3)cc1S2(=O)=O	.	.	42*	15	40
Cc1[nH]c(=O)c(S(=O)(=O)c2ccccc2)c(C)c1Cl	.	.	-14	15	-25
Clc1ccc(COn2c(-c3ccccc3)nc3ccccc32)cc1	-1	-1	-8	54*	-5
COc1ccc(NC(=O)Cn2c3ccccc3c3nc4n(c(=O)c32)CCS4)cc1	-1	0	-5	74*	4
CCN(CC)c1ccc2c(Cl)c(Br)c(=O)oc2c1	2	1	81*	9	90*
O=C(COC(=O)c1cnc(Cl)c(Cl)c1)NC1CC1	.	.	-7	11	-22
O=C(Oc1ccccc1C(=O)Oc1ccccc1)c1cccnc1	-1	0	-3	8	1
CCOc1ccc(C(=O)/C=C/c2cn(CN3CCN(C)CC3)c3ccccc23)cc1	0	0	-23	57*	14
CCCCc1ncc(CN2CCC(CC3CCCCO3)(C(=O)OCC)CC2)[nH]1 (stereo not given)	-1	0	-17	5	-23
Cc1ccc(S(=O)(=O)/N=C2/C=C(Sc3ncn[nH]3)C(=O)c3ccccc32)cc1	3	2	-12	59*	-5
Cc1ccc(S(=O)(=O)/N=C2/NC(=O)/C(=C/c3ccncc3)S2)cc1	0	1	-10	6	-9
Cc1nn(-c2nc3ccccc3s2)c(C)c1Oc1ccccc1O	0	1	32*	38	67*
O=C(COc1ccccc1)NNc1c2ccccc2nc2ccccc12	1	0	2	86*	-10
O=C(O)CC1(CC(=O)NCc2ccc(C(F)(F)F)cc2)CCCCC1	1	1	-1	-1	-4
O=C(COC(=O)CNC(=O)C1CCCCC1)Nc1ccccc1Cl	.	.	-6	5	-15
COc1ccc(CNc2cc([N+](=O)[O-])ccc2OC)cc1	-2	-1	-20	4	-15
CC(C)n1c(=NC(=O)c2ccco2)c(C#N)cc2c(=O)n3ccccc3cc21	0	0	-10	54*	-24
CC1(C)N=c2ccc([N+](=O)[O-])c(N)c2=[N+]1[O-]	1	0	-7	75*	3
COc1ccccc1NS(=O)(=O)c1cc(C(=O)NCc2ccncc2)ccc1C	.	.	-23	12	-22
O=C(CSc1cccc(C(F)(F)F)c1)Nc1nnc(C2CC2)s1	.	.	5	3	9
Cc1c(C(=O)OCC(=O)N2CC(C)CC(C)C2)oc2ccccc12 (stereo not given)	.	.	-17	70*	-24
N#CCc1nc2ccc(S(=O)(=O)N3CCOCC3)cc2s1	5	9	35*	6	41*
CC(=O)N1CCC(N(CCCOC(C)C)S(=O)(=O)c2ccc([N+](=O)[O-])cc2)CC1	.	.	-8	46*	-36
